# Experimental data collected from several papers.
# Target: Mitogen-activated protein kinase kinase kinase kinase 1 (MAP4K1, Homo sapiens, UniProt Q92918)
SMILES,test,conditions,remaining binding [%]
COc1ncc2cc3ccccc3nc2c1C#N,"cell-free assay, competition with immobilised ligand",5 µM,89
N#Cc1ccc(Nc2ccc3[nH]c(=O)[nH]c3c2)c(Cl)c1,"cell-free assay, competition with immobilised ligand",1 µM,100
O=C(Nc1c[nH]nc1C(=O)NC1CCNCC1)c1cc(F)cc(F)c1,"binding, competition with immobilised ligand",1 µM,100
C=CC(=O)N1CCC(C(=O)NCC(=O)N2CCN(c3nc(-c4cnc(N)nc4C(F)F)nc(N4CCOCC4)n3)CC2)CC1,"binding, competition with immobilised ligand",1 µM,100
Cc1c(NC(=O)c2cc(C(N)=O)nc3cc(F)ccc23)c(C(F)(F)F)nn1Cc1ccc(C#N)cc1,"cell-free assay, competition with immobilised ligand",1 µM,100
CN(C)c1ncc(F)c(-c2cnn3ncccc23)n1,binding,1 µM,100
CN(C)C(=O)Cn1cc(-c2nc([C@@](C)(c3ccc(-c4cnc(N)nc4)cc3)C3CC3)no2)cn1,"cell-free assay, competition with immobilised ligand",1 µM,100
CN(CCCC(F)(F)F)c1nccc(-c2cnn3ncccc23)n1,binding,1 µM,95
COc1cnc(Nc2cccc(S(N)(=O)=O)c2)nc1N1CCN(c2ccccc2)CC1,"binding, competition with immobilised ligand",1 µM,88
Nc1ncc2c(n1)-c1c([nH]c3ccc(C#CC4CC4)cc13)CCCC2,"binding, competition with immobilised ligand",1 µM,100
c1cnn2ncc(-c3ccnc(N4CCC45COC5)n3)c2c1,binding,1 µM,100
O=C(NCCCN1CCOCC1)c1ccc(Nc2ncc(Cl)c(-c3ccc(Cl)s3)n2)cc1,"binding, competition with immobilised ligand",1 µM,17
CN(C(=O)c1ccccc1)c1cc(N(C)c2ccc3c(c2)CCc2ccc(C(=O)NCCN4CCOCC4)cc2C3=O)ccc1F,"cell-free assay, competition with immobilised ligand",1 µM,99
O=C(NCCCN1CCOCC1)c1ccc(Nc2nccc(-c3cc4ccccc4s3)n2)cc1,"binding, competition with immobilised ligand",1 µM,85
COc1cnc(Nc2cccc(S(N)(=O)=O)c2)nc1N1CCN(c2ccccc2)C(=O)C1,"binding, competition with immobilised ligand",1 µM,87
C[C@@H]1CCN(c2nccc(-c3cnn4ncccc34)n2)C1,binding,1 µM,100
COCCOc1nc(-c2ccc(Cl)nc2)nc2c1CN(C(=O)c1ncn3ccccc13)CC2,"cell-free assay, competition with immobilised ligand",0.1 µM,92
F[C@@H]1CCN(c2nccc(-c3cnn4ncccc34)n2)C1,binding,1 µM,100
CCOCCn1cc(C(=O)Nc2ccc(-n3nc(-c4cccnc4)cc3C(F)(F)F)cn2)ccc1=O,"cell-free assay, competition with immobilised ligand",1 µM,81
Cc1cnc(Nc2ccc(C(=O)N3CCC(N4CCCC4)CC3)cc2)nc1-c1cc2ccccc2s1,"binding, competition with immobilised ligand",1 µM,22
N[C@H]1CCN(c2nccc(-c3cnn4ncccc34)n2)C1,binding,1 µM,100
Cc1cc(-n2nc(Cc3cc(F)cc(C(F)(F)F)c3)nc2C)ccc1C(N)=O,"cell-free assay, competition with immobilised ligand",1 µM,100
